Data on 8 molecules can be found in PMC4256430 (Journal of immunology (Baltimore, Md. : 1950), 2010).

The test system of test [1] is ERK phosphorylation in peritoneal Mϕs (WT and Fpr2^−/−). Briefly: ERK phosphorylation in Mϕs. The test is classed as cell-based, mouse. The note with it: concentration range, 10 min at 37°C, n = 3; for ERK phosphorylation, Fpr2^−/− Mϕs: Fpr2^−/− Mϕs compared with WT. The procedure, abridged: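 Peritoneal macrophages from WT littermates and Fpr2−/− mice were equilibrated 30 min in Glutamax DMEM with penicillin/streptomycin, then exposed to ligand concentration ranges for 10 min at 37°C. Lysates underwent SDS-PAGE and PVDF transfer. Blots were probed overnight for phospho-p44/42 and total p44/42 (each 1:1000), with HRP anti-rabbit and ECL detection. Read-out was the phospho-/total ERK ratio, from three distinct cultures (Mann-Whitney U).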

Test [2] concerns Fpr2. The note with it: cited from earlier work.
Test [3] deals with Fpr2. The test is classed as binding, mouse. As to conditions: WT Mϕs; [125I]-labeled W-peptide. The procedure, abridged: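 Primary peritoneal macrophages (10 × 10^6 cells/ml in PBS with Ca2+/Mg2+) were incubated with [125I]W-peptide tracer for 1 h on ice. Excess unlabeled W-peptide defined nonspecific binding; specific binding was calculated as total minus nonspecific. Cells were collected on GF/C filters by vacuum filtration and washed three times with ice-cold 10 mM Tris-HCl. Bound counts were read on a γ-counter. The experiment was repeated three times.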

The test system of test [4] is IL-1β–induced Gr1^+ cell recruitment, WT and Fpr2^−/− mice. Put plainly: IL-1β–induced air pouch, Gr1^+ cell. The format is in vivo, mouse. As to conditions: 4 h; for inhibition of IL-1β-promoted Gr1^+ cell recruitment, WT: Ac2–26 dose-dependent, LXA4 and Cpd43 at anti-inflammatory doses, n = 6, p < 0.01.
Another test deals with FPR2/ALX. As to conditions: ref [32]; cited from earlier work.
The subject of a further test is all FPRs. As to conditions: in vitro experimental settings; ref [33]; cited from earlier work.
The test system of the next test is Mϕs (WT and Fpr2^−/−). Briefly: Mϕ chemotaxis. The note with it: 120 min, 37°C, 5-μm pores; for Mϕ chemotaxis, Fpr2^−/− compared with WT: Fpr2^−/− Mϕs, for fMLP at concentrations >1 μM. The test is classed as cell-based, mouse. The procedure, abridged: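 Macrophages were either bone-marrow-derived (5 d in 20% FCS/30% L929-conditioned DMEM) or peritoneal cells elicited by Biogel (harvested 4 d after i.p. 2% P-100). Cells were suspended at 4 × 10^6/ml in RPMI 1640 with 0.1% BSA. 10^5 cells were placed above 5-μm polycarbonate filters, with stimuli below, for 120 min at 37°C/5% CO2. Migrated cells were quantified by 4 h alamarBlue fluorescence (ex 530–560, em 590 nm) against a macrophage standard curve. Three experiments, each in quadruplicate.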

Test [5] has as its system zymosan-elicited Gr1^+ cell influx, WT and Fpr2^−/− mice. Briefly: Zymosan-induced peritonitis, Gr1^+ cell recruitment. The format is in vivo, mouse. As to conditions: 1 mg i.v. −10 min, zymosan 1 mg i.p., 4 h, n = 6, NS, mean ± SEM. The procedure, abridged:
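Peritonitis was induced in WT and Fpr2−/− mice with zymosan A, 1 mg i.p. in 0.5 ml PBS. Test protein (1 mg) was given i.v. 10 min before zymosan. Cavities were lavaged at 4 h with PBS containing 25 U/ml heparin and 0.3 mM EDTA. Gr1+ cell influx was quantified by Turk's differential counts and flow cytometry, with percentage of events multiplied by total count per cavity.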

In a further test the test system is fpr1^−/− mice. As to conditions: ref [42]; cited from earlier work.

Entries after “also recorded” stand apart in the source; their conditions may differ. Read-outs that look alike come from different tables or passages of the source. No end group written: not given here.

As for WKYMVm [W-peptide], in test [1], the “ERK phosphorylation, Fpr2^−/− Mϕs” value is reported as “absent” and the “ERK phosphorylation, WT Mϕs” value is given as “concentration-dependent rapid phosphorylation of ERK”. Further, the “ligand activity / affinity at Fpr2” value with Fpr2 [2] (high-affinity ligand, ref [30]) is recorded as “high-affinity ligand for Fpr2”. Moreover, the “binding sites revealed by Scatchard plot” value in the test with Fpr2 [3] is “both high- and low-affinity binding sites”.
Consider `CCCCC[C@H](O)/C=C/C=C\C=C\C=C\[C@@H](O)[C@@H](O)CCCC(=O)O` [LXA4, lipoxin A4], for which, in the test on Fpr2 [2] (ref [23]), the “activation of Fpr2” value is “known to be activated”. Also, the “effect on IL-1β-promoted cell recruitment, Fpr2^−/−” value (shortened to “effect”) in [4] (Fpr2^−/− mice, i.v., air pouch) is on record as “ineffective”. Further, the “inhibition of IL-1β-promoted Gr1^+ cell recruitment, WT” value in test [4] (WT mice, i.v., air pouch) is recorded as 50–75%.
As to `CC(C)c1c(NC(=O)Nc2ccc(Cl)cc2)c(=O)n(-c2ccccc2)n1C` [Cpd43], the “ERK phosphorylation, WT Mϕs” value in [1] is listed as “concentration-dependent rapid phosphorylation of ERK”. In the test on FPR2/ALX, the FPR2/ALX agonism entry is “selective nonpeptidic FPR2/ALX agonist”. Besides, the “effect” value in [4] (Fpr2^−/− mice, i.v., air pouch) is “ineffective”. In [4] (WT mice, i.v., air pouch), the “inhibition of IL-1β-promoted Gr1^+ cell recruitment, WT” value was 50–75%.
For Ac-AMVSEFLKQAWIENEEQEYVVQTVK [Ac2–26], the “activation of FPRs” value in the test with all FPRs was “known to activate all FPRs”.
As for `C[C@@H]1C[C@H]2[C@@H]3CCC4=CC(=O)C=C[C@]4(C)[C@@]3(F)[C@@H](O)C[C@]2(C)[C@@]1(O)C(=O)COP(=O)([O-])[O-].[Na+].[Na+]` [dexamethasone, dexamethasone 21-phosphate disodium salt], the “efficacy in air pouch, Fpr2^−/− mice” value in test [4] (Fpr2^−/− mice, dexamethasone 0.5 mg/kg i.v. −1 h, IL-1β 20 ng) is recorded as “reduced efficacy”. Further, the “Gr1^+ cell infiltrate into air pouch, WT” value in [4] (WT mice, dexamethasone 0.5 mg/kg i.v. −1 h, IL-1β 20 ng) is “significantly reduced”.
Take formyl-Met-Leu-Phe [fMLP]: the “concentration for optimal Mϕ chemotaxis” value in the test with Mϕs (WT and Fpr2^−/−) (mean of three experiments in quadruplicate) was 1 µM. The “Mϕ chemotaxis, Fpr2^−/− compared with WT” value with Mϕs (WT and Fpr2^−/−) is listed as “attenuated significantly”.

B1: hrAnxA1: GST-tagged human recombinant annexin A1, produced in Escherichia coli (protein, UniProt P04083 2-346, looked up)
Annexin A1: AMVSEFLKQAWFIENEEQEYVQTVKSSKGGPGSAVSPYPTFNPSSDVAALHKAIMVKGVDEATIIDILTKRNNAQRQQIKAAYLQETGKPLDETLKKALTGHLEEVVLALLKTPAQFDADELRAAMKGLGTDEDTLIEILASRTNKEIRDINRVYREELKRDLAKDITSDTSGDFRNALLSLAKGDRSEDFGVNEDLADSDARALYEAGERRKGTDVNVFNTILTTRSYPQLRRVFQKYTKYSKHDMNKVLDLELKGDIEKCLTAIVKCATSKPAFFAEKLHQAMKGVGTRHKALIRIMVSRSEIDMNDIKAFYQKMYGISLCQAILDETKGDYEKILVALCGGN
modifications: GST tag
On to B1, for which, in [4] (Fpr2^−/− mice, i.v. −10 min, IL-1β 20 ng, NS), the “inhibition of PMN accumulation in air pouch, Fpr2^−/− mice” value is recorded as 25–30%. The “inhibition of PMN accumulation in air pouch, dose dependence” value in test [4] (WT mice, i.v. −10 min, IL-1β 20 ng) was “dose-response inhibition”. In [5], the “reduction of Gr1^+ cell content in peritoneal fluids, Fpr2^−/−” value is −5 ± 12%. Besides, the “anti-migratory action in fpr1^−/− mice” value with fpr1^−/− mice is given as “a high proportion of the anti-migratory action of hrAnxA1 is retained”.

B2: SAA: serum amyloid A, purchased from PeproTech (protein, UniProt P0DJI8 19-122, looked up)
Serum amyloid A-1 protein: RSFFSFLGEAFDGARDMWRAYSDMREANYIGSDKYFHARGNYDAAKRGPGGAWAAEVITDARENIQRFFGHGAEDSLADQAANEWGRSGKDPNHFRPAGLPEKY
With B2, the “ERK phosphorylation, Fpr2^−/− Mϕs” value in test [1] is “unchanged; also recorded: retained; also recorded: not diminished”. The “Mϕ chemotaxis, Fpr2^−/− compared with WT” value in the test on Mϕs (WT and Fpr2^−/−) is given as “absent”. Moreover, the “Mϕ chemotaxis, WT” value with Mϕs (WT and Fpr2^−/−) (WT Mϕs) is listed as “promoted consistently”. The “activation of Fpr2” value in the test on Fpr2 [2] (ref [22]) was “known to be activated”. Further, the “effect” value in test [4] (Fpr2^−/− mice, i.v., air pouch) is recorded as “did not share this response”. Moreover, in test [4] (WT mice, i.v., air pouch, control values of 3.0 ± 0.4 × 10^6 per cavity), the “increase in number of cells recruited by IL-1β over control” value came to 1.5 fold.
